Data set [1] is filed under the species Mus musculus. Kind of data set: Neuroprotective activity against kainate-induced cell death in mouse primary motor neurons by MTT assay. Type of data set: functional.
Data set [2] is filed under the species Mus musculus. Kind of data set: Neuroprotective activity against kainate-induced cell death in mouse primary motor neurons by cell counting method. Type of data set: functional.
Data set [3] has as its system Cortical neurone. The data set can be described thus: Neuroprotective activity against kainate-induced cell damage in mouse primary cortical neurons assessed as reduction in kainate-induced neurofilament loss by measuring increase in MAPK level at 1 uM pretreated followed by kainate challenge measured after 18 hrs by fluorescence assay. The following applies: in the assay text read “MAP2” for “MAPK”. Type of data set: functional, cell-based. In short, it runs like this:
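Mouse primary cortical neurons cultured as previously described; dendritic processes stained with anti-MAP2 antibody. Cell-profile perimeter measured by image analysis, each condition normalized to kainate-only.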

The species named for data set [4] is Mus musculus. Kind of data set: Neuroprotective activity against kainate-induced cell damage in mouse primary motor neurons assessed as reversal of kainate-induced neuronal length preceding cell death by fluorescence assay. Type of data set: functional. In short, it runs like this:
(§1)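 Mouse primary motor neurons, fixed after treatment and stained with SMI-32 for neurofilaments, then fluorescently imaged. Sholl analysis counted process intersections at each 100 μm radius from the cell centre. Ten cells per condition, three independent experiments, data pooled.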

For data set [5], the species on record is Mus musculus. The data set can be described thus: Neuroprotective activity against kainate-induced cell death in mouse primary motor neurons by caspase activation method. The format is functional.
In data set [6] the test system is Cortical neurone. The data set can be described thus: Neuroprotective activity against kainate-induced cell death in mouse primary cortical neurons by MTT assay. Type of data set: functional, cell-based. (Tetrazolium assays rely on reduction of a dye to a coloured formazan, in cell work by metabolically active cells.)
Data set [7] deals with Cortical neurone. Kind of data set: Neuroprotective activity against kainate-induced cell damage in mouse primary cortical neurons assessed as reversal of kainate-induced reduction in calcium flux by fura-2-AM dye based fluorescence assay. Type of data set: functional. In short, it runs like this: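 Mouse primary cortical neurons loaded with fura-2AM for 45 min, washed, then depolarized with 10 mM KCl to drive Ca2+ entry through voltage-gated calcium channels. Flux read on a plate-based system.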

In data set [8] the test system is Cortical neurone. The data set can be described thus: Neuroprotective activity against kainate-induced cell death in mouse primary cortical neurons by caspase activation method. Type of data set: functional, cell-based.
Data set [9] relates to Cortical neurone. Kind of data set: Neuroprotective activity against kainate-induced cell death in mouse primary cortical neurons by cell counting method. Type of data set: functional, cell-based.
Data set [10] deals with Rattus norvegicus. Kind of data set: Protection against glutamate-induced seizures in ip dosed Sprague-Dawley rat pretreated for 30 mins followed by glutamate challenge and measured for 30 mins. The format is functional.
The species entered for data set [11] is Mus musculus. The data set can be described thus: Neuroprotective activity against kainate-induced cell damage in mouse primary motor neurons assessed as reversal of kainate-induced neuronal length preceding cell death at […] by fluorescence assay. The format is functional. Summed up: as §1
Data set [12] deals with Cortical neurone. Kind of data set: Toxicity in mouse primary cortical neurons assessed as MAP2 loss by fluorescence assay. Type of data set: cell-based. Summed up:
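MAP2 immunostaining of dendritic processes in mouse primary cortical neurons, with cell-profile perimeter measured by image analysis.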

The species named for data set [13] is Mus musculus. The data set can be described thus: Neuroprotective activity against kainate-induced cell damage in mouse primary motor neurons assessed as reversal of kainate-induced neuronal length preceding cell death at 500 nM by fluorescence assay. Type of data set: functional. In short, it runs like this: as §1

Active and inactive are the calls of the source.

What is called ED50 is the midpoint of the dose-response relation.

Turning to `CCc1ccc(-c2cn(CCn3c(=N)sc4cc(OC(F)(F)F)ccc43)nn2)cc1`, the result in [1], in data set [2], in [4], in data set [5], in data set [6] and in [8] was inactive. The outcome in [9] was inactive. In addition, the outcome in [3] and in [7] was Active.

On to `N=c1sc2cc(OC(F)(F)F)ccc2n1CCN1CCN(c2ccccc2)CC1`, for which the ED50 in [10] amounted to 3.5 mg/kg.

As for `N=c1sc2cc(OC(F)(F)F)ccc2n1CCn1cc(-c2ccc(Br)cc2)nn1`, the result in [1], in data set [2], in data set [4], in data set [5], in data set [6] and in data set [8] was inactive. In data set [9], the outcome was inactive. For the same compound, the outcome in [3] and in data set [7] was Active.

Regarding `Nc1nc2ccc(OC(F)(F)F)cc2s1` [RILUZOLE], the result in data set [1], in data set [2], in data set [3], in data set [5], in [6] and in data set [8] was inactive. Moreover, the outcome in [9] was inactive. Further, the result in data set [11] was Active. The ED50 in [10] is 3.2 mg/kg.

Take `N=c1sc2cc(OC(F)(F)F)ccc2n1CCn1cc(-c2ccccc2)nn1`: the outcome in data set [1], in [2], in data set [3], in data set [4], in data set [5] and in data set [6] was inactive. Besides, the outcome in data set [8] and in data set [9] was inactive. In addition, the outcome in data set [7] was Active.

As to `N=c1sc2cc(OC(F)(F)F)ccc2n1CCN1CCC(c2ccccc2)CC1`, the ED50 in data set [10] was 3 mg/kg.

For `N#Cc1ccc(-c2cn(CCn3c(=N)sc4cc(OC(F)(F)F)ccc43)nn2)cc1`, the result in data set [1], in data set [2], in data set [3], in [5], in data set [6] and in data set [8] was inactive. Moreover, the outcome in [9] was inactive. Also, the result in data set [7] was Active.

For `N=c1sc2cc(OC(F)(F)F)ccc2n1CCn1cc(-c2ccccc2Cl)nn1`, the outcome in data set [1], in data set [2], in data set [3], in data set [5], in [6] and in [8] was inactive. The result in [9] was inactive. Moreover, the outcome in data set [7] was Active.

For the compound `N=c1sc2cc(OC(F)(F)F)ccc2n1CCn1cc(-c2cccc3ccccc23)nn1`, the result in data set [1], in [2], in [3], in data set [5], in [6] and in [8] was inactive. The outcome in data set [9] was inactive. For the same compound, the result in data set [7] was Active.

As to `COC(=O)c1ccc(-c2cn(CCn3c(=N)sc4cc(OC(F)(F)F)ccc43)nn2)cc1`, the outcome in data set [1], in [2], in data set [3], in data set [5], in [6] and in data set [8] was inactive. The result in data set [9] was inactive. Moreover, the Activity result in [12] was “Toxic”. In addition, the outcome in data set [7] was Active.

Turning to `N=c1sc2cc(OC(F)(F)F)ccc2n1CCn1cc(-c2ccncc2)nn1`, the result in data set [1], in data set [2], in [5], in data set [6], in data set [8] and in [9] was inactive. For the same compound, the result in data set [3], in data set [13] and in [7] was Active.

Take `N=c1sc2cc(OC(F)(F)F)ccc2n1CCn1cc(-c2ccc(C(F)(F)F)cc2)nn1`: the outcome in data set [1], in data set [2], in [3], in [5], in [6] and in [8] was inactive. Besides, the outcome in [9] was inactive. The outcome in data set [7] was Active.

On to `N=c1sc2cc(OC(F)(F)F)ccc2n1CCn1cc(-c2ccc(F)cc2F)nn1`, for which the outcome in data set [1], in data set [2], in [3], in data set [5], in data set [6] and in data set [8] was inactive. Also, the result in [9] was inactive. In addition, the outcome in data set [7] was Active.

For the origin of these results see ChEMBL document CHEMBL4145631, “Riluzole-Triazole Hybrids as Novel Chemical Probes for Neuroprotection in Amyotrophic Lateral Sclerosis” (ACS Med Chem Lett, 2018).
